“And” between values parts separate entries of the source, which are not always exact repeats. Equal values may be shown once.
Experiments:
A. aeolicus IspH = target: T1, A. aeolicus IspH (Aquifex aeolicus, UniProt O67625); assay: IspH enzyme inhibition assay; format: biochemical
T1 sequence (O67625 1-289): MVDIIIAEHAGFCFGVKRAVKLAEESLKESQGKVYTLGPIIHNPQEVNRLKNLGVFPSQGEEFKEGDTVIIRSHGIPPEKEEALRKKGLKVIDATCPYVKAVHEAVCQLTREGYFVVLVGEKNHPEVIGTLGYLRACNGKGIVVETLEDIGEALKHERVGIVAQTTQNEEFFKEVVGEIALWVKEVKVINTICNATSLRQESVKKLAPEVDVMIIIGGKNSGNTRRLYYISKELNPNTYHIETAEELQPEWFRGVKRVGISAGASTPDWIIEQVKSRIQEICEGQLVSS
Method in brief: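 Ni-NTA-purified recombinant enzyme expressed in E. coli BL-21(DE3). Cluster reconstituted anaerobically with DTT, elemental sulfur and FeCl3 until A410/A280 reached about 0.38. Run anaerobically at room temperature in pH 8.0 Tris·HCl/NaCl/5% glycerol with 0.4 mM dithionite, 2 mM methyl viologen and 72 nM enzyme, across varied HMBPP. Initial rates at 732 nm fitted to Michaelis-Menten.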

[1] = target: farnesyl diphosphate synthase; details: read-out: Ki, farnesyl diphosphate synthase inhibition; previous work ref 22; cited from earlier work
IspH = details: cited from earlier work

Compound	activity in IspH inhibition (in words) (A. aeolicus IspH)	also measured
C#CC(=O)O [propiolic acid]	poor activity	–
N#CCOP(=O)(O)OP(=O)(O)O [compound 15, Cyanomethyl diphosphate]	far less active than their acetylenic counterparts	–
Cc1ccc[n+](CC(O)(P(=O)([O-])O)P(=O)(O)O)c1 (stereo not shown) [compound 18]	–	Ki [1]: ~0.02 µM
C/C(=C\COP(=O)(O)OP(=O)(O)O)CO [HMBPP, E-4-hydroxy-3-methyl-but-2-enyl diphosphate]	–	Km (A. aeolicus IspH; read-out: KM for HMBPP, reconstituted A. aeolicus IspH, Michaelis-Menten fit): 5 µM and 7 µM
O=P(O)(O)OP(=O)(O)OCc1ccc(Cl)nc1 [compound 29, (6-Chloropyridin-3-yl)-methyl-diphosphate]	lack of activity	–
N#CCCOP(=O)(O)OP(=O)(O)O [compound 16, 2-Cyanoethyl diphosphate]	far less active than their acetylenic counterparts	–
O=P(O)(O)OP(=O)(O)O [PPi]	–	IspH inhibition (weak inhibitors) (IspH): ~ 1 mM

Reference: article PMC2874468 (Journal of the American Chemical Society, 2010)
